NPY-Y1 PAM-ag: human NPY-Y1 potentiation or agonism, primary screen; P25929; NPY-Y1 expressing cells, potentiator/agonist activation; AID 1304; 0.37% of 220,000 active; activation, % at 3.6 µM; in the data active means activation above about 33%, passing the limit was not always enough;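 further: cells stimulated with NPY at EC10 then isoproterenol at EC100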
NPY-Y2 PAM-ag: human NPY-Y2 potentiation or agonism, primary screen | activation, % at 3.6 µM | 0.45% of 220,000 active | P49146 | cells expressing NPY-Y2, potentiator/agonist read-out; in the data active means activation above about 27%;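 further: cells stimulated with NPY near EC25 plus isoproterenol at EC100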
Target sequence (P49146 whole entry, looked up): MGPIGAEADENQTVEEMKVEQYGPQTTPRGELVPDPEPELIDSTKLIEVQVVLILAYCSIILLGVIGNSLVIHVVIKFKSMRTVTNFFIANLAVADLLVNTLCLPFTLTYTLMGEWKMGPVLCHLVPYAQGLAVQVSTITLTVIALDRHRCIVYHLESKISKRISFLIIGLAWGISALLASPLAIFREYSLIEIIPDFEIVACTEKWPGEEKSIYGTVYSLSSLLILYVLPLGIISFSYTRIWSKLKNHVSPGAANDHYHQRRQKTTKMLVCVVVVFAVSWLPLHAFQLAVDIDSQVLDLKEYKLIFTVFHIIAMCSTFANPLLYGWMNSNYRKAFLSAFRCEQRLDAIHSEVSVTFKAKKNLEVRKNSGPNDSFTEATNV
NPY Y2 blocker: NPY-Y2 (human) receptor antagonism; P49146; 0.99% of 140,000 active; AID 793; NPY-Y2 expressing cells, antagonist mode; inhibition, % at 2.7 µM
NPY Y1 blocker: antagonists of human neuropeptide Y receptor Y1; P25929; HEK293-CNG Y1 cells, membrane potential fluorescence; NPY at EC95, then isoproterenol; inhibition, % at 3.6 µM; 1% of 200,000 active; AID 1040;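 active means inhibition above the campaign mean inhibition of all tested compounds plus 3 SD, cut at about 20% in these data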
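Material: HEK293 cells with Y1 receptor plus CNG channel; times: compound incubation 1 h at room temperature, readout 45 min post-stimulation; signal: fluorescence, membrane potential probe; read-out basis: fluorescence ratio normalized to % inhibition between controls; benchmarks: full-block control isoproterenol-only wells, zero-block control NPY plus isoproterenol wells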
NPY-Y1 ant conf: human NPY-Y1 antagonism, confirmation; HEK293-CNG NPY-Y1, membrane potential fluorescence, cAMP; NPY challenge against isoproterenol-raised cAMP; AID 1254; shares compounds with NPY Y1 blocker; 21% of 1,200 active; inhibition, % at 3.6 µM; in the data active means inhibition above about 20%
NPY-Y2 antag ct: counter-screen for NPY-Y1 antagonists: human NPY-Y2 antagonism; shares compounds with NPY Y1 blocker; HEK293 NPY-Y2 CNG membrane potential fluorescence; cells given NPY, then isoproterenol; inhibition, % at 3.6 µM; 28% of 1,200 active; AID 1255
Numbers stand for hits; i = inactive; nt = no result shown. An excerpt weighted towards active compounds, which were near 1.8% of everything screened. Unless noted, no stated cut-off is given here; in the data, active means inhibition above about 17%; inactive means the rest.

SMILES	NPY-Y1 PAM-ag	NPY-Y2 PAM-ag	NPY Y2 blocker	NPY Y1 blocker	NPY-Y1 ant conf	NPY-Y2 antag ct
CC(C)Oc1cccc(C(=O)C2CCCN(Cc3cccn3-c3ccccn3)C2)c1 (centres undefined)	i	i	nt	49	44	40
CN1CCN(NC(=O)c2ccc(Cl)s2)CC1	i	i	nt	i	nt	nt
C=CCSc1nnc(-c2cc3c(s2)-c2ccccc2CC3)o1	i	i	i	21	i	i
CCOC(=O)c1c(C)n(-c2ccc(C)cc2)c2ccc(OCC(O)CNCCCO)cc12 (centres undefined)	i	i	nt	28.9	36.1	41.4
O=C(Nc1ccccc1N1CCN(C(=O)c2ccccc2)CC1)c1ccc(Cl)cc1	i	i	nt	i	nt	nt
Cc1oc(-c2ccc(Cl)cc2)nc1CN1CCC(C(=O)N2CCN(Cc3ccccc3)CC2)CC1	i	i	i	25.3	20.9	28.7
COc1ccc(Oc2c(-c3ccc(O)cc3O)n[nH]c2C)cc1	i	i	i	82.9	34.8	i
COCCn1c(N)c(N(Cc2ccccc2)C(=O)c2cc3ccccc3o2)c(=O)[nH]c1=O	i	i	nt	i	nt	nt
Cc1cc(C(C)(C)C)cc(C)c1C(=O)O	i	i	nt	nt	nt	nt
COc1ccc(N2C(=O)CCC(C(=O)N3CCN(c4ccccn4)CC3)C2c2ccc(F)cc2)cc1 (centres undefined)	i	i	nt	i	nt	nt
COc1ccc(-c2ccc(CCC(=O)O)n2-c2ccccc2O)cc1	i	i	nt	nt	nt	nt
O=C(c1ccccn1)N(Cc1cccs1)C1(C(=O)NC2CCCCC2)CCCCC1	i	i	nt	44.0	i	i
NC(=O)C(c1ccccc1)C1CCCC1 (centres undefined)	i	i	i	i	nt	nt
O=C(c1ccc(C(F)(F)F)cc1)C1CCCN(Cc2cccn2-c2ncccn2)C1 (centres undefined)	i	i	nt	23	i	18
CN(C)c1ccnc(SCc2ccccc2Cl)c1C#N	i	i	i	28	i	29
CCSc1ccccc1C(=O)NCc1ccc2c(c1)OCO2	i	i	i	i	nt	nt
Cc1c2c(nc3c(C(=O)NC4CCCCC4C)cnn13)CCCC2 (centres undefined)	i	i	i	20.3	i	22.4
Cc1ccccc1-c1nnn(CC(=O)NCc2ccc3c(c2)OCO3)n1	i	i	i	21.7	i	i
CCOc1ccc(S(=O)(=O)N(C)c2ccc(OCC(=O)NCCc3ccc(OC)cc3)cc2)cc1	i	i	nt	nt	nt	nt
Cc1nn(-c2ccccc2)nc1-c1nnc(-c2ccc(C(F)(F)F)cc2)o1	i	i	nt	nt	nt	nt
CC(C)CCn1c2ccccc2c2cc(CC(N)=O)ccc21	i	i	nt	nt	nt	nt
c1cncc(CSc2ccc(-c3ccc4c(c3)OCO4)nn2)c1	i	i	nt	i	nt	nt
CCNc1nc(NC(C)C)nc(SCCOC(=O)c2ccccc2)n1	i	i	i	i	nt	nt
CCOC(=O)c1cc(-c2c(Cl)cccc2Cl)no1	i	i	nt	nt	nt	nt
CN(C)CCn1c(=N)n(CC(O)c2ccc(Cl)c(Cl)c2)c2ccccc21 (centres undefined)	i	i	nt	23	i	29
SMILES	NPY-Y1 PAM-ag	NPY-Y2 PAM-ag	NPY Y2 blocker	NPY Y1 blocker	NPY-Y1 ant conf	NPY-Y2 antag ct
O=C(COc1ccc2ccccc2c1)NCCNC(=O)COc1ccc2ccccc2c1	i	i	i	i	nt	nt
Cc1nc(C(=O)Nc2cccc(Cl)c2Cl)nn1-c1cc(OC(C)C)c(Cl)cc1Cl	i	i	i	20.1	i	25.9
O=C(O)c1nn(-c2ccccc2)nc1-c1nn(-c2ccccc2)nc1C(=O)O	i	i	i	30.8	i	i
Cc1cc(/C=C2/SC(=S)N(c3cccc(C(F)(F)F)c3)C2=O)c(C)n1-c1cccnc1	i	i	i	48	35	24
CCCN1CCN(C(=S)Nc2ccccc2C(F)(F)F)CC1	i	i	i	i	nt	nt
CCOc1cc(C)cc2oc(=O)cc(-c3ccccc3)c12	i	i	i	i	nt	nt
Cc1oc(-c2ccccc2)nc1Cn1cccc1C1=NC(c2ccccc2)CO1 (centres undefined)	i	i	i	22	21	24
O=C(COc1ccccc1Cl)c1ccc2c(c1)CCCC2	i	i	i	20.7	i	i
CCOc1cccc2sc(N(CCCN(C)C)C(=O)Cc3ccccc3)nc12	i	i	nt	i	nt	nt
